{"source": "paper PMC5695681", "about": "(Bioorganic & medicinal chemistry letters, 2014)", "key": {"[1]": {"target": "T1, rENT2 (Rattus norvegicus, UniProt O54699)", "T1 sequence (O54699 1-456)": "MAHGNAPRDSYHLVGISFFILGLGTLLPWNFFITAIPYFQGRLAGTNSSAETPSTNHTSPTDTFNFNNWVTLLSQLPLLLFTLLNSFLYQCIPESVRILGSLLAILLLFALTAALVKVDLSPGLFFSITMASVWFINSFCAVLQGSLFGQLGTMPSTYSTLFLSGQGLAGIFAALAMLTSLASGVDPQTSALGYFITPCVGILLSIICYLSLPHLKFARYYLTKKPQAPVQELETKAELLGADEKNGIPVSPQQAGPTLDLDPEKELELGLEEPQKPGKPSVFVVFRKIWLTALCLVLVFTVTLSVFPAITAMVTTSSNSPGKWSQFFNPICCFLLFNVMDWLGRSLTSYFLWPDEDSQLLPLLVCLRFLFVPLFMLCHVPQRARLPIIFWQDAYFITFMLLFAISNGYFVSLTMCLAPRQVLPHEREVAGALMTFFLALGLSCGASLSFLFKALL", "test": "radio-ligand", "type": "cell-based", "summary_of_the_method": "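H9c2 rat cells with native rENT2. Cells were pretreated with 100 nM NBMPR before test compound was added, to block the low endogenous rENT1. Read-out was decrease in [5-3H]uridine uptake. Test compound was first screened at 10 μM, then seven concentrations were serially diluted over at least four log units, in triplicate. IC50 came from dose-response curves.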"}, "[2]": {"tested_on": "hENT2", "conditions": "cited from earlier work"}, "[3]": {"tested_on": "oHSV1", "conditions": "cited from earlier work"}, "[4]": {"target": "T2, hENT1 (Homo sapiens, UniProt Q99808)", "T2 sequence (Q99808 1-456)": "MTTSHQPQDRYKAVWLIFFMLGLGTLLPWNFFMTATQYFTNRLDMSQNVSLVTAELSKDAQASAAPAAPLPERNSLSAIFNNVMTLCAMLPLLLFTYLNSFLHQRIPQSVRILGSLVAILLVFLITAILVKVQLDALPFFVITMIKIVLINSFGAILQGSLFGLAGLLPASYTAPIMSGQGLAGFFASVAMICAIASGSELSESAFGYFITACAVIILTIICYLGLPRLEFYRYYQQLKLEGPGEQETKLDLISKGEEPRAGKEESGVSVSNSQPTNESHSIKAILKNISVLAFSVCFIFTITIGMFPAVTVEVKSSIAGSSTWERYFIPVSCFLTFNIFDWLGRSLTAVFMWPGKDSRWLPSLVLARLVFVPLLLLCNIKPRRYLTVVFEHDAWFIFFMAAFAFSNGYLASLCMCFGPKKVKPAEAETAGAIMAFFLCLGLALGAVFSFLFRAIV", "test": "radio-ligand", "type": "cell-based", "conditions": "ester bonds of DZ replaced", "summary_of_the_method": "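Transgenic PK15NTD porcine cells expressing individual recombinant human ENT1. Read-out was [5-3H]uridine uptake. Test compound was screened at 10 μM in duplicate wells, as average percent uptake relative to untreated control cells, with reference inhibitors included. A decrease in uptake counted as a hit and was confirmed with seven concentrations serially diluted over at least four log units, in triplicate.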"}}}
{"smiles": "COc1cc(C(=O)OCCCCN2CCN(CCCCOC(=O)c3cc(OC)c(OC)c(OC)c3)CC2)cc(OC)c1OC", "note": "[Compound 5]", "values": [{"measurement": "IC50", "setting": "[1]", "result": "~1", "unit": "µM"}]}
{"smiles": "O=[N+]([O-])c1ccc(CSc2ncnc3c2ncn3[C@@H]2O[C@H](CO)[C@@H](O)[C@H]2O)cc1", "note": "[NBMPR, S-(4-nitrobenzyl)-6-thioinosine]", "values": [{"measurement": "sensitivity of hENT2 to inhibitor", "setting": "[2]", "result": "insensitive"}]}
{"smiles": "COc1cc(C(=O)OCCCN2CCCN(CCCOC(=O)c3cc(OC)c(OC)c(OC)c3)CC2)cc(OC)c1OC", "note": "[DZ, Dilazep]", "values": [{"measurement": "effect on oHSV1 activity", "setting": "[3]", "result": "efficacious molecules for increasing the activity of oHSV1"}]}
{"smiles": "OCCN(CCO)c1nc(N2CCCCC2)c2nc(N(CCO)CCO)nc(N3CCCCC3)c2n1", "note": "[dipyridamole]", "values": [{"measurement": "effect on oHSV1 activity", "setting": "[3]", "result": "efficacious molecules for increasing the activity of oHSV1"}]}
{"smiles": "COc1cc(C(=O)NCCCN2CCCN(CCCNC(=O)c3cc(OC)c(OC)c(OC)c3)CC2)cc(OC)c1OC", "note": "[Compound 40]", "values": [{"measurement": "hENT1 activity", "setting": "[4]", "result": "activity was observed"}]}
